From the RNAGym collection of RNA variant scans (doi:10.1126/science.aae0568) come the findings set out here.

Variants at the floor of the assay were thinned out. A value given as a limit tells only on which side of the number the result lay.

The chains are these.
B1: tRNA (parent)
chain: GUUCCGUUGGCGUAAUGGUAACGCGUCUCCCUCCUAAGGAGAAGACUGCGGGUUCGAGUCCCGUACGGAACG

In this data set the parent is B1. The data set is described as follows: yeast fitness relative to wild type (ratio to wild type); higher = fitter; tRNA-Arg(CCU), competitive growth, 37 C, YPD. In short, it runs like this: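 The tRNA-Arg(CCU) gene variants were made by chemical synthesis with a 3% per-site mutation rate at 69 sites and inserted at the native genomic locus of Saccharomyces cerevisiae. After pooling, the strains were competed in YPD at 37°C for 24 hours in six parallel replicates. Gene amplicons from the start population and each end population were read by 100-nucleotide paired-end sequencing, and Darwinian fitness relative to wild type was taken from genotype frequency changes. Genotypes needed ≥ 100 starting reads, and estimates < 0.5 were set to 0.5.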
With GUUCCGUUGGCGUAAUGGUAACACGUCUCCCUCCUAAGGAGAAGACUGUGGGUUCGAGUCCCGUACGGAACG [G23A C49U], the yeast fitness was determined as 0.735. Next, GUUCCGUUGGCGUAAUGGUAACACGUCUCCCUCCUAAGGAGAAGACUGCGGGUUCGAGCCCCGUACGGAACG [G23A U59C]: 0.799; GUUCCGUUGGCGUAAUGGUAACCCGUCUCCCUCCUCAGGAGAAGCCUGCGGGUUCGAAUCCCGUACGCAACG [G23C A36C A45C G58A G68C]: ≤ 0.5. As to GUUCCGUUGGCGUAAUGGUAACACGUCUCCCUCCUAAGGAGAAGACUCCGGGUUGGAGUCCCGUACGGAACG [G23A G48C C55G], the yeast fitness is ≤ 0.5. Next, GUUCCGUUGGCGUAAUGGUAACCCGUCUCCCUCCUAGGGAGUAGACUCUGGGUUCGAGUCCCGUACGGAACG [G23C A37G A42U G48C C49U]: ≤ 0.5.

As to GUUCCGUUGGCGUAAUGGUAACACGUCUCCCUCCUAAGGAGAAGACUGCGGGCUCGAGUCCCGUAAGGAACG [G23A U53C C66A], the yeast fitness is ≤ 0.5. With GUUCCGUUGGCGUAAUGGUAACACGUCUCCGUCCUAAGGAGAAGCCUGCGGCUUCGAGUCCCGUACGGAACG [G23A C31G A45C G52C], the yeast fitness is ≤ 0.5. With GUUCCGUUGGCGUAAUGGUAACCCGUCUCCCUCCUACGGAGAAGACUGCGGGUUCGAGUCCCGUACGGAACG [G23C A37C], the yeast fitness was found to be 0.656. In the case of GUUCCGUUGGCGUAAUGGUAACCCGUCUCCCUCCUAGGGAGAAGACUGCGGGUUCGAGUCCCGUACGGAACG [G23C A37G], the yeast fitness was ≤ 0.5. With GUUCCGUUGGCGUAAUGGUAACACGUCUCCCUCCUAAGGAGAAGAAUGCGGGUUCGAGUCCCGUACGGAACG [G23A C46A], the yeast fitness was found to be 0.882. For GUUCCGUUGGCGUAAUGGUAACACGUCUCCCUCCUAAGGAGAAGACUGCGGGUUCGAGUCCCAUACGGAACG [G23A G63A], the yeast fitness worked out at 0.7. For GUUCCGUUGGCGUAAUGGUAACACGUCUCUCUCCUAAGGAGAAGACUGCGGGUUCGAGUCCCAUACGGAACG [G23A C30U G63A], the yeast fitness is ≤ 0.5.

GUUCCGUUGGCGUAAUGGUAACCCGUCUCCCUCCUUAGGAGAAGACUGCGGGCUCGAGUCCCGUACGGAACG [G23C A36U U53C]: the yeast fitness was found to be 0.553. As for GUUCCGUUGGCGUAAUGGUAACCCGUCUCCCUCCUACGGAGGAGAGUGCGGGUUCGAGUCCCGUAUGGAACG [G23C A37C A42G C46G C66U], the figure is ≤ 0.5; as for GUUCCGUUGGCGUAAUGGUAACACGUCUCCCUCCUAAGGAGAAGACUGCGGGUUCGAGUCCUGUACGGAACG [G23A C62U], 0.781; as for GUUCCGUUGGCGUAAUGGUAACACGUCUCCCUCCUAAGGAGAAGACUGCGGGUUCGAGUCCGGUACGGAACG [G23A C62G], 0.782. For the variant GUUCCGUUGGCGUAAUGGUAACACGUCUCCCUCAUAAGGAGAUGACCGCGGGUUCGAGUCCCGUACGGAACG [G23A C34A A43U U47C], the yeast fitness is 0.577.

As for GUUCCGUUGGCGUAAUGGUAACACGUCUCCUUCCUAAGGAGAAGACUGCGGGUUCGAGUCCCGUACGGAUCG [G23A C31U A70U], the yeast fitness was determined as 0.528.

For the variant GUUCCGUUGGCGUAAUGGUAACACGUCUCCCUCCUAAGGAGAAGACUGCGGGUUCGAAUCCCGUACGGAACG [G23A G58A], the yeast fitness turned out to be 0.715. GUUCCGUUGGCGUAAUGGUAACACGUCUCCCUCCUAAGGAGAAGACUGCGGGUUCGACUCCCGUACGGAACG [G23A G58C]: the yeast fitness worked out at 0.885. As for GUUCCGUUGGCGUAAUGGUAACCCGUCUCCCUCCUAAGGAGGAGACUGCGGGUUCAAGUCCCGUACGGAACG [G23C A42G G56A], the yeast fitness is ≤ 0.5.

For GUUCCGUUGGCGUAAUGGUAACCCGUCUCCCUCCUUAGGAGAAGAGUGCGGGUUCGAGUUCCGUACGGAACG [G23C A36U C46G C60U], the yeast fitness came to 0.591. Consider GUUCCGUUGGCGUAAUGGUAACACGUCUCCCUCCUAAGGAGAAGACUGCGGGUUCGACUCCCGUACGGACCG [G23A G58C A70C], for which the yeast fitness was found to be 0.582. For GUUCCGUUGGCGUAAUGGUAACACGUCUCCCUCCUAAGGAGAAGACUGUGGGUUCGAGUCCCGUCCGGAACG [G23A C49U A65C], the yeast fitness came out at 0.523. GUUCCGUUGGCGUAAUGGUAACCCGUCUCCCUCCUAAGGAGAAGACUGCGGGUUCGAGUCCCGUACGGAACG [G23C]: the yeast fitness stood at 0.653. For GUUCCGUUGGCGUAAUGGUAACCCGUCUCCCUCCUAUGGAGAAGACCGCGGGUUUGAGUGCCGUAUGGAACG [G23C A37U U47C C55U C60G C66U], the yeast fitness was ≤ 0.5.

For the variant GUUCCGUUGGCGUAAUGGUAACCCGUCUCCCUCCUUAGGAGAAGACUGCGCGUUCGAGUCCCGUACGGAACG [G23C A36U G51C], the yeast fitness was ≤ 0.5. In the case of GUUCCGUUGGCGUAAUGGUAACACGUCUCCCUCUUAAGGAGAAGACUGCGGGUUCGAGUCCCGUAUGGAACG [G23A C34U C66U], the yeast fitness is 0.586. Turning to GUUCCGUUGGCGUAAUGGUAACACGUCUCCUUCCUAAGGAGAAGACUGCGGGUUCGAGUCCCGUACGGAACG [G23A C31U], the yeast fitness stood at 0.731. Turning to GUUCCGUUGGCGUAAUGGUAACACGUCUCCGUCCUAAGGAGAAGACUGCGGGUUCGAGUCCCGUACGGAACG [G23A C31G], the yeast fitness was found to be 0.811.

Turning to GUUCCGUUGGCGUAAUGGUAACCCGUCUCCCUCCUAAGGCGAAGACUGCGGGUUCGAGUCCCGUACGGAACG [G23C A40C], the yeast fitness was determined as 0.666. Consider GUUCCGUUGGCGUAAUGGUAACACGUCUCCCUCCUAAGGAGAAGACUGCGGCUUCGAGUCCCGUACGGAACG [G23A G52C], for which the yeast fitness turned out to be 0.564. For GUUCCGUUGGCGUAAUGGUAACCCGUCUCCCUCCUAGGGAGAAGACUGCGGGUUCGAGUCCCGUAAGGAACG [G23C A37G C66A], the yeast fitness is ≤ 0.5. Consider GUUCCGUUGGCGUAAUGGUAACACGGCUCCCUCCUAAGGAGAAGACUGCGGGUUCGAGUCCCGUCCGGAACG [G23A U26G A65C], for which the yeast fitness is ≤ 0.5. Consider GUUCCGUUGGCGUAAUGGUAACACGUCUCCCUCCUAAGGAGAAGACUGCGAGUUCGAGUCCCGUAUGGAACG [G23A G51A C66U], for which the yeast fitness was ≤ 0.5. In the case of GUUCCGUUGGCGUAAUGGUAACCCGUCUCCCUCCUAGGGAGAAGACUGCGGGUUGGAGUCCCGUACAGAACG [G23C A37G C55G G67A], the yeast fitness was ≤ 0.5. For GUUCCGUUGGCGUAAUGGUAACCAGUCUCCCCCCUAAGGAGAAGACUGCGGGUUCGAGUCCCGUUCGAAACG [G23C C24A U32C A65U G68A], the yeast fitness is ≤ 0.5.
